Laboratory results: ChEMBL document CHEMBL1240439, “Synthesis and docking studies of novel benzopyran-2-ones with anticancer activity” (2010)

What was measured:
Type in all cases: functional
[1] = test system: NCI-H322M; test: Cytotoxicity against human NCI-H322M cells assessed as cell growth at 10 uM after 48 hrs by sulforhodamine B assay; conditions: read-out: Activity
[2] = test system: HT-29; test: Cytotoxicity against human HT-29 cells assessed as cell growth at 10 uM after 48 hrs by sulforhodamine B assay; conditions: HT-29, 48 h, read-out: Activity
[3] = test system: Malme-3M; test: Cytotoxicity against human MALME-3M cells assessed as cell growth at 10 uM after 48 hrs by sulforhodamine B assay; conditions: read-out: Activity
[4] = Cytotoxicity against human colon cancer cells after 48 hrs by sulforhodamine B assay; conditions: Cancer cell lines
Procedure, shortened: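 Cells plated at 5000–40,000/well according to doubling time, then held 24 h at 37 °C, 5% CO2, with time-zero plates TCA-fixed. DMSO stocks (400× top concentration) were diluted in medium containing 50 μg/ml gentamycin, giving five 10-fold or ½-log concentrations. After 48 h, adherent cells were fixed in 10% TCA and suspension cells in 16% TCA (final), stained with 0.4% SRB, read at 515 nm. GI50, TGI and LC50 were calculated per cell line.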

[5] = test system: HL-60(TB); test: Cytotoxicity against human HL-60(TB) cells after 48 hrs by sulforhodamine B assay; conditions: HL-60, 48 h
Procedure, shortened: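 Cells plated at 5000–40,000/well by doubling time and held 24 h at 37 °C, 5% CO2, with TCA-fixed zero-time plates. Drug given as DMSO stock diluted in medium with 50 μg/ml gentamycin, five concentrations (10-fold or ½ log steps), for 48 h. Settled suspension cells fixed with TCA (final 16%), stained with 0.4% SRB, read at 515 nm. GI50, TGI and LC50 calculated.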

[6] = test system: A498; test: Cytotoxicity against human A498 cells assessed as cell growth at 10 uM after 48 hrs by sulforhodamine B assay; conditions: A498, 48 h
[7] = test system: OVCAR-5; test: Cytotoxicity against human OVCAR5 cells assessed as cell growth at 10 uM after 48 hrs by sulforhodamine B assay; conditions: OVCAR-5, 48 h, read-out: Activity

## Cc1cc(=O)n(C(=O)COc2ccc3c(-c4ccccc4)cc(=O)oc3c2C)[nH]1
[1]
  growth at 10 µM: -24.7%
[2]
  growth at 10 µM: -44.2%
[3]
  growth at 10 µM: -8.61%
[4]
  GI50: 8.98 µM
  TGI: 32.6 µM
[4]; read-out: LC50 (the source's name)
  CC50: 64.5 µM
[5]
  TGI: 2620 nM
[6]
  TGI: 3.76 µM
[6]; read-out: Activity
  growth at 10 µM: -3.79%
[7]
  growth at 10 µM: 10.2%
